≈ marks a conversion by molar mass, not a printed value.
Assays:
[1] = target: Phosphatidylinositol 4,5-bisphosphate 3-kinase catalytic subunit alpha isoform (Homo sapiens, UniProt P42336); test: Inhibition of recombinant PI3K p110alpha using L-alpha-phosphatidylinositol as substrate and [gamma33P]ATP after 60 mins by thin layer chromatographic technique
How it was run: (§1)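 In-house recombinant enzyme (0.1 µg) with L-α-phosphatidylinositol in 40 mM Tris-HCl pH 7.4, 200 mM NaCl, 1 mM EDTA; DMSO 1% final. Started with 5 mM MgCl₂, 100 µM ATP plus [γ-³³P]ATP; 1 h at room temperature, stopped with 1 M HCl. Lipids extracted, separated by TLC, phosphorimaged. Nine inhibitor concentrations; two experiments, IC50 averaged.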

[2] = target: Phosphatidylinositol 4,5-bisphosphate 3-kinase catalytic subunit beta isoform (Homo sapiens, UniProt P42338); test: Inhibition of recombinant PI3K p110beta using L-alpha-phosphatidylinositol as substrate and [gamma33P]ATP after 60 mins by thin layer chromatographic technique; how it was run: as §1
Phosphatidylinositol 4,5-bisphosphate 3-kinase catalytic subunit beta isoform, sequence (P42338 whole entry, canonical isoform): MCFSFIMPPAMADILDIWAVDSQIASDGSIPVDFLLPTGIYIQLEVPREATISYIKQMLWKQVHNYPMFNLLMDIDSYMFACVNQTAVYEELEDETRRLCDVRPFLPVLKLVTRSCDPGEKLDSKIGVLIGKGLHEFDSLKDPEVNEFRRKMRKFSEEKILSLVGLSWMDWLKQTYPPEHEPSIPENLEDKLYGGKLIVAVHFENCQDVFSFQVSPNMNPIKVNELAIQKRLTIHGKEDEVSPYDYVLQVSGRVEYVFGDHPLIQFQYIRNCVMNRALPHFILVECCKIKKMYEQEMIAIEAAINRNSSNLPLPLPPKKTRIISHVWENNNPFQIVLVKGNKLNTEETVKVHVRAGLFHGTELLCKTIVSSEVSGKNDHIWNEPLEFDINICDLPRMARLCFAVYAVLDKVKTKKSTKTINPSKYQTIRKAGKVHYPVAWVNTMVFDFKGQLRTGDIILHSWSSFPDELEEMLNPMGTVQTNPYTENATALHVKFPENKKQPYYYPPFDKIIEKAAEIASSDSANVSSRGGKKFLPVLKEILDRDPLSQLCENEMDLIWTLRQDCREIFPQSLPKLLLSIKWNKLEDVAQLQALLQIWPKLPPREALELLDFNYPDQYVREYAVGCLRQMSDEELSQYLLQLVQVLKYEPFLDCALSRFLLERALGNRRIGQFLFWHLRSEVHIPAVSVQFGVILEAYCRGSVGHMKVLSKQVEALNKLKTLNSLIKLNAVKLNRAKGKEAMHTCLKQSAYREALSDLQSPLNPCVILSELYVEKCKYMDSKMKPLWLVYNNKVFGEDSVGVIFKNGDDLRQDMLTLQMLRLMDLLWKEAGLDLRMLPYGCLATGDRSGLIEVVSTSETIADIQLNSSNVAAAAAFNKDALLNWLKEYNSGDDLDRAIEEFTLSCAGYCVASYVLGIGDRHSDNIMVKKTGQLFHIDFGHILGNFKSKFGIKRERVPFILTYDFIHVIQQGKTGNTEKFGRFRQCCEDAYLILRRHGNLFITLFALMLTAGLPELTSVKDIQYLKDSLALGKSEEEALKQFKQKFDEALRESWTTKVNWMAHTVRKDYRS

[3] = Cytotoxicity against human NZB5 cells assessed as inhibition of [3H]thymidine incorporation measured after 5 days; type: functional, cell-based
How it was run: (§2)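 Early-passage lines grown in α-MEM with insulin, transferrin, selenite and 5% FBS. Wells seeded with 1000 cells; inhibitor in dilution steps up to a maximum of 20. Five days under 5% O₂/5% CO₂/90% N₂, ³H-thymidine added for the last 6 h. Duplicates per dose; fit y = y₀ + ae^−bx; IC50 = 50% reduction in incorporation.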

[4] = Cytotoxicity against human NZOV9 cells harboring PI3K p110alpha Y1021C mutant assessed as inhibition of [3H]thymidine incorporation measured after 5 days; type: functional, cell-based; how it was run: as §2
[5] = Aqueous solubility of the compound; type: physicochemical; conditions: water
How it was run: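 Solid mixed with water to make 2 mM, sonicated 15 min, centrifuged 13000 rpm for 6 min. Clear supernatant diluted 2-fold with water, recentrifuged and injected on HPLC. Peak area compared with a DMSO standard solution of the compound, correcting for dilution and injection volume.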

[6] = Inhibition of DNA-PK
[7] = target: Dual specificity mitogen-activated protein kinase kinase 1 (Homo sapiens) (UniProt Q02750); test: Inhibition of MKK1 assessed as residual activity at 1 uM
Dual specificity mitogen-activated protein kinase kinase 1 (Homo sapiens), sequence (Q02750 whole entry): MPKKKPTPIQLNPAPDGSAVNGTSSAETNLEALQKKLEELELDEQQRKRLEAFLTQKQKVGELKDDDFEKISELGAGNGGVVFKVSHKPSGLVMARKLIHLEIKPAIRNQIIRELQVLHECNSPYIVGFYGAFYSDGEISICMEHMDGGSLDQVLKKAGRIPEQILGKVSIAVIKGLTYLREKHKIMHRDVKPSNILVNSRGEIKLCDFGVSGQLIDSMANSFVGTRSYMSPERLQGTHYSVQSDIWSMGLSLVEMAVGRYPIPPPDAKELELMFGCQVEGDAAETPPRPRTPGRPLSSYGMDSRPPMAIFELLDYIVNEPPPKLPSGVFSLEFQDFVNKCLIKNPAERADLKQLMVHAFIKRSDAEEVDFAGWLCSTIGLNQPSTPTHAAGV

[8] = target: Ribosomal protein S6 kinase alpha-1 (Homo sapiens) (UniProt Q15418); test: Inhibition of RSK1 assessed as residual activity at 10 uM
Ribosomal protein S6 kinase alpha-1 (Homo sapiens), sequence (Q15418 whole entry): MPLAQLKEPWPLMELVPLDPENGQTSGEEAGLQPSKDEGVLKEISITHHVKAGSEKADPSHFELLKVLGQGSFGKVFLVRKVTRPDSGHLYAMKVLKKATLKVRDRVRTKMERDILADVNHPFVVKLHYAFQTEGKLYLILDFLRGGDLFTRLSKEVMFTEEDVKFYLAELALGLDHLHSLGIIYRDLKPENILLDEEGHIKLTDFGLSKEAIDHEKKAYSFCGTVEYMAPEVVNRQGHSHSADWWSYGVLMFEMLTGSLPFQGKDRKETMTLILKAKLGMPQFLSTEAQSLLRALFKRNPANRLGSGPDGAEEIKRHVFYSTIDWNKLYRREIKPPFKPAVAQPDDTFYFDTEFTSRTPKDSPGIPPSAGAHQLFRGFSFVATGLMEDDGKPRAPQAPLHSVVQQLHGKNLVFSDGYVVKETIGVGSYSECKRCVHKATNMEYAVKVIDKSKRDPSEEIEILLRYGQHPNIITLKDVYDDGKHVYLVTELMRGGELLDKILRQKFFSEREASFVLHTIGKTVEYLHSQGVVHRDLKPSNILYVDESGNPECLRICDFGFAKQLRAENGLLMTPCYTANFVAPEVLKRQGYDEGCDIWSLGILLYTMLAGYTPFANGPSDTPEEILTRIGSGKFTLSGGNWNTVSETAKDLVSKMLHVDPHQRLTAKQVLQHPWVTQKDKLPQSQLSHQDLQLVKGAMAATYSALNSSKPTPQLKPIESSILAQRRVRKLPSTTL

[9] = target: High affinity nerve growth factor receptor (Homo sapiens) (UniProt P04629); test: Inhibition of TrkA assessed as residual activity at 1 uM
[10] = Inhibition of PKA assessed as residual activity at 1 uM
[11] = target: Misshapen-like kinase 1 (Homo sapiens) (UniProt Q8N4C8); test: Inhibition of MINK1 assessed as residual activity at 1 uM
Misshapen-like kinase 1 (Homo sapiens), sequence (Q8N4C8 whole entry, looked up, canonical isoform): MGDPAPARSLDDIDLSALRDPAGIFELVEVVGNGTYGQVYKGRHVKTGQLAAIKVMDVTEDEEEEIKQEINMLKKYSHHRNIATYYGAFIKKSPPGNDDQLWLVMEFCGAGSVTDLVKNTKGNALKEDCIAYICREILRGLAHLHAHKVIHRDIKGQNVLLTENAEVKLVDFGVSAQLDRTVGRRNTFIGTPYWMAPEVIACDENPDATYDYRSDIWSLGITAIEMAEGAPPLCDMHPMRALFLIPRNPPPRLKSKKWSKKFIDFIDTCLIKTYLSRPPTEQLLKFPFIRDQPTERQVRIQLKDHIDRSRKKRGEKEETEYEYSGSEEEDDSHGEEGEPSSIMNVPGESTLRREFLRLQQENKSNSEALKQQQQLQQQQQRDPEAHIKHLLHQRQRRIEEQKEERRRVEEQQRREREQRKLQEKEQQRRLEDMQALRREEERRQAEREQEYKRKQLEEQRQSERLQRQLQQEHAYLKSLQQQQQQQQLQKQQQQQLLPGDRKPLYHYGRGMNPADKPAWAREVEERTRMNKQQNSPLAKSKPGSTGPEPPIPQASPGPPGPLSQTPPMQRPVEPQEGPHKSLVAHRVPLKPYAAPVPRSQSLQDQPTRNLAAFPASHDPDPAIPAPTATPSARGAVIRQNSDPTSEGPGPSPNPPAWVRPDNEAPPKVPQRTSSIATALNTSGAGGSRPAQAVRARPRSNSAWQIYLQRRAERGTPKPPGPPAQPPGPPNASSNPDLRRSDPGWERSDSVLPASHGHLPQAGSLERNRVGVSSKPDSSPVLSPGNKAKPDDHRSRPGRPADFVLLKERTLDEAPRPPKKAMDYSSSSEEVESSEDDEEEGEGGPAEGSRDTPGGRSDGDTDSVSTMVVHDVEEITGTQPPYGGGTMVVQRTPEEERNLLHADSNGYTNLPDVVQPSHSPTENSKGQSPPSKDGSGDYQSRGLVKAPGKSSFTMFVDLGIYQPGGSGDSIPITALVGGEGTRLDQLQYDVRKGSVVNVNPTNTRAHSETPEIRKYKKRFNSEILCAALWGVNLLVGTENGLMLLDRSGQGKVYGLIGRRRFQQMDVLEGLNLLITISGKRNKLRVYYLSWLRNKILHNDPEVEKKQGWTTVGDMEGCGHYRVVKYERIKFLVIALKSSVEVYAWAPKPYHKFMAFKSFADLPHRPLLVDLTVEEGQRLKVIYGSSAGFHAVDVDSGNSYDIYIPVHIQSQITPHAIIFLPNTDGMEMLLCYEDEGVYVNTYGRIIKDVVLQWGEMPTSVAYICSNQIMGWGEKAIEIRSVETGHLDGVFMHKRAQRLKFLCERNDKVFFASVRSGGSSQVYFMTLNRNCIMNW

[12] = target: Phosphatidylinositol 4,5-bisphosphate 3-kinase catalytic subunit alpha isoform (Homo sapiens, UniProt P42336, H1047R); test: Inhibition of PI3K […] H1047R mutant-mediated PKB phosphorylation at Thr308 in human HCT116 cells after 15 mins by immunoblot analysis; type: cell-based, HCT-116
Phosphatidylinositol 4,5-bisphosphate 3-kinase catalytic subunit alpha isoform (Homo sapiens, UniProt P42336, H1047R), sequence (P42336 whole entry H1047R, canonical isoform): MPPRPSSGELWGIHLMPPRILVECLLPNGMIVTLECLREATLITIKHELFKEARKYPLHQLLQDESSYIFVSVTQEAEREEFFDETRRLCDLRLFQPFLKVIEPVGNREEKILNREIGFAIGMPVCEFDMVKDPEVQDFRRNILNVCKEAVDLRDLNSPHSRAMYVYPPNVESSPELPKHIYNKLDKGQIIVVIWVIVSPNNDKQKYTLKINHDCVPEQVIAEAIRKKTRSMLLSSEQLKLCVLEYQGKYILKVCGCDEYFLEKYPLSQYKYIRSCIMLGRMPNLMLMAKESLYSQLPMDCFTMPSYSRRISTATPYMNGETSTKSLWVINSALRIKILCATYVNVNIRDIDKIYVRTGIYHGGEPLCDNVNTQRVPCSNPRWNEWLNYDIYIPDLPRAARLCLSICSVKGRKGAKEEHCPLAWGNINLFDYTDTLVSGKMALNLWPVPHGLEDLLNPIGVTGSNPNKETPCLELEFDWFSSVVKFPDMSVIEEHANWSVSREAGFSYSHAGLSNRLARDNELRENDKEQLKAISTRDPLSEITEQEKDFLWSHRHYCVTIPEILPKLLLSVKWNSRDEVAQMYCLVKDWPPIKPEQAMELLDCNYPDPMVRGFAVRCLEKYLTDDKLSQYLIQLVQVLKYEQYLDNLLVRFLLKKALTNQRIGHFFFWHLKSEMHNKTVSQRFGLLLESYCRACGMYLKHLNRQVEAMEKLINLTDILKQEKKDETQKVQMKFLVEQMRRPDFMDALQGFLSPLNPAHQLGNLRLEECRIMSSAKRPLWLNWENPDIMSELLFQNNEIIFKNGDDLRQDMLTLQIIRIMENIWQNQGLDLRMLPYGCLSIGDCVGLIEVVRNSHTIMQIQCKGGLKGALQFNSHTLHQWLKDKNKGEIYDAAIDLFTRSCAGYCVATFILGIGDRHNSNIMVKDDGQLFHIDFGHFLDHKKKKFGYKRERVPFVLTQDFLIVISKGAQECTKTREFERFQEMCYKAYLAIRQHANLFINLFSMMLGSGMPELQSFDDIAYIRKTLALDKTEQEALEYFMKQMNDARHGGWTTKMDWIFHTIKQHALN
How it was run: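 HCT-116 cells in MEM alpha with 10% FBS and penicillin/streptomycin, seeded, grown 1 day, then starved overnight serum-free. Inhibitor in DMSO (0.1% final) at varying concentrations for 15 min, then 500 nM insulin for 5 min. Lysates immunoblotted for phospho-PKB at Ser473 or Thr308.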

[13] = Cmax in CD1 mouse at 10 mg/kg, ip; type: ADME, organism-based; design: dose 10 mg/kg, route intraperitoneal; conditions: in vivo
How it was run: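 Age-matched specific pathogen-free male CD-1 mice; single 10 mg/kg i.p. dose in 5% DMSO, 45% PEG-400, 20% 2-hydroxypropyl-β-cyclodextrin, 30% water. Blood sampled at multiple times post-dose; plasma taken after centrifugation (10 min, 6000 rpm, 20 °C). Plasma analysed by LC-MS/MS; parameters from non-compartmental analysis.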

HCT-116 = test: Antitumor activity against human HCT116 cells xenografted in Rag1knockout mouse assessed as tumor growth delay at 40 mg/kg, ip QD measured on day 7 relative to untreated control; type: functional; conditions: route intraperitoneal
How it was run: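 Male Rag1−/− mice (age-matched, SPF) inoculated s.c. with 5 × 10⁶ HCT-116 cells in PBS. Dosing started at ~150 mm³ tumours: q.d. i.p. in 7.5% DMSO, 42.5% PEG-400, 20% 2-hydroxypropyl-β-cyclodextrin, 30% water; controls received vehicle. Volume = (L × w²) × π/6, measured three times weekly; bodyweight daily. Treatment stopped if mean weight loss >15%; 1-way ANOVA with Holm–Sidak.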

SK-OV-3 = test: Antitumor activity against human SKOV3 cells xenografted in nude NIH3 mouse assessed as tumor growth delay at 30 mg/kg, ip QD administered for 14 days relative to untreated control; type: functional; conditions: SK-OV-3, ip, 336 h, route intraperitoneal, read-out: GI
How it was run: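 Female NIH III nude mice (age-matched, SPF) inoculated s.c. with 5 × 10⁶ SK-OV-3 cells in PBS. Dosing from ~150 mm³ tumours, 30 mg/kg i.p. q.d. for 14 days in 7.5% DMSO/42.5% PEG-400/20% 2-hydroxypropyl-β-cyclodextrin/30% water; vehicle controls. Volume (L × w²) × π/6 three times weekly; bodyweight daily; culled above 20% weight loss; 1-way ANOVA, Holm–Sidak.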

Phosphatidylinositol 4,5-bisphosphate 3-kinase catalytic subunit alpha isoform (Homo sapiens, UniProt P42336), sequence (P42336 whole entry, canonical isoform): as the sequence (P42336 whole entry H1047R, canonical isoform) above, with R1047H counted along it

SMILES: Cc1ccc([N+](=O)[O-])cc1S(=O)(=O)N(CCO)/N=C/c1cnn2ccc(C#N)cc12
- IC50 [1]: 1.3 nM
- IC50 [2]: 51 nM
- IC50 [3]: 60 nM
- IC50 [4]: 140 nM
- solubility [5]: 1.2 µg/mL (≈ 2.8 µM)
- IC50 [6]: 0.3 nM
- Activity [7]: 65%
- Activity [8]: 5%
- Activity [9]: 73%
- Activity [10]: 59%
- Activity [11]: 16%
- IC50 [12]: 49 nM
- Cmax [13]: 7.58 µM
- Activity (HCT-116): 43.8%
- inhibition in vivo at 30 mg/kg (SK-OV-3): 49.9%

From ChEMBL document CHEMBL1926530, “Novel pyrazolo[1,5-a]pyridines as p110α-selective PI3 kinase inhibitors: Exploring the benzenesulfonohydrazide SAR” (Bioorg Med Chem, 2012)
